Legend:
T47D [1] = test: Cytotoxicity against human T47D cells assessed as cell growth at 1 uM after 48 hrs by sulforhodamine B assay; format: functional; conditions: read-out: Activity
SNB-75 = test: Cytotoxicity against human SNB75 cells assessed as cell growth at 0.01 uM after 48 hrs by sulforhodamine B assay; format: functional; conditions: SNB-75, 48 h, read-out: Activity
OVCAR-5 = test: Cytotoxicity against human OVCAR5 cells assessed as cell growth at 1 uM after 48 hrs by sulforhodamine B assay; format: functional; conditions: OVCAR-5, 48 h, read-out: Activity
KM12 = test: Growth inhibition of human KM12 cells after 48 hrs by sulforhodamine B assay; format: functional, cell-based; conditions: KM12, 48 h; for CC50: read-out: LC50 (the source's name)
Summary of the method: (§1)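 Cells grown in RPMI 1640 with 5% FBS and 2 mM L-glutamine, seeded at 5,000–40,000 cells/well according to doubling time. After 24 h, time-zero plates are TCA-fixed. Five concentrations (10-fold or ½log dilutions, DMSO stocks) are applied for 48 h at 37 °C, 5% CO₂. Cells are TCA-fixed, SRB-stained and read at 515 nm. IC₅₀ is taken from [(Ti−Tz)/(C−Tz)]×100 = 50.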

MOLT-4 = test: Cytotoxicity against human MOLT4 cells assessed as cell growth at 10 uM after 48 hrs by sulforhodamine B assay; format: functional; conditions: MOLT-4, 48 h, read-out: Activity
UACC-257 [2] = test: Growth inhibition of human UACC257 cells after 48 hrs by sulforhodamine B assay; format: functional, cell-based; conditions: UACC-257, 48 h; for CC50: read-out: LC50 (the source's name); summary of the method: as §1
UACC-257 [3] = test: Cytotoxicity against human UACC257 cells assessed as cell growth at 10 uM after 48 hrs by sulforhodamine B assay; format: functional; conditions: UACC-257, 48 h, read-out: Activity
UO-31 = test: Cytotoxicity against human UO31 cells assessed as cell growth at 0.001 uM after 48 hrs by sulforhodamine B assay; format: functional; conditions: UO-31, 48 h, read-out: Activity
NCI-H460 = test: Cytotoxicity against human NCI-H460 cells assessed as cell growth at 100 nM after 48 hrs by sulforhodamine B assay; format: functional; conditions: NCI-H460, 48 h, read-out: Activity
Malme-3M = test: Cytotoxicity against human MALME-3M cells assessed as cell growth at 100 nM after 48 hrs by sulforhodamine B assay; format: functional; conditions: read-out: Activity
EKVX = test: Cytotoxicity against human EKVX cells assessed as cell growth at 10 uM after 48 hrs by sulforhodamine B assay; format: functional; conditions: read-out: Activity
MDA-MB-231 = test: Cytotoxicity against human MDA-MB-231 cells assessed as cell growth at 100 nM after 48 hrs by sulforhodamine B assay; format: functional; conditions: MDA-MB-231, 48 h, read-out: Activity
SK-MEL-5 = test: Cytotoxicity against human SK-MEL-5 cells assessed as cell growth at 100 nM after 48 hrs by sulforhodamine B assay; format: functional; conditions: SK-MEL-5, 48 h, read-out: Activity
HT-29 = test: Cytotoxicity against human HT-29 cells assessed as cell growth at 0.001 uM after 48 hrs by sulforhodamine B assay; format: functional; conditions: HT-29, 48 h, read-out: Activity
OVCAR-8 = test: Cytotoxicity against human OVCAR8 cells assessed as cell growth at 0.01 uM after 48 hrs by sulforhodamine B assay; format: functional; conditions: OVCAR-8, 48 h, read-out: Activity
U-251 = test: Cytotoxicity against human U251 cells assessed as cell growth at 1 uM after 48 hrs by sulforhodamine B assay; format: functional; conditions: U-251, 48 h, read-out: Activity
A498 = test: Growth inhibition of human A498 cells after 48 hrs by sulforhodamine B assay; format: functional, cell-based; conditions: A498, 48 h; for CC50: read-out: LC50 (the source's name)
Summary of the method: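 Five-dose SRB assay. Cells in RPMI 1640 with 5% FBS and 2 mM L-glutamine were seeded at 5,000–40,000 cells/well, with a TCA-fixed time-zero plate (Tz) taken at 24 h. Compound stocks were in DMSO, serially diluted 10-fold or ½-log to five concentrations, and incubated 48 h at 37 °C. Plates were stained with SRB and read at 515 nm. IC₅₀ was taken where [(Ti−Tz)/(C−Tz)]×100 = 50.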

NCI/ADR-RES = test: Cytotoxicity against human NCI/ADR-RES cells assessed as cell growth at 10 uM after 48 hrs by sulforhodamine B assay; format: functional; conditions: read-out: Activity
NCI-H522 = test: Cytotoxicity against human NCI-H522 cells assessed as cell growth at 10 uM after 48 hrs by sulforhodamine B assay; format: functional; conditions: NCI-H522, 48 h, read-out: Activity
SF-268 = test: Cytotoxicity against human SF268 cells assessed as cell growth at 0.01 uM after 48 hrs by sulforhodamine B assay; format: functional; conditions: SF-268, 48 h, read-out: Activity
OVCAR-3 [4] = test: Cytotoxicity against human OVCAR-3 cells assessed as cell growth at 0.001 uM after 48 hrs by sulforhodamine B assay; format: functional; conditions: OVCAR-3, 48 h, read-out: Activity
M14 = test: Cytotoxicity against human M14 cells assessed as cell growth at 1 uM after 48 hrs by sulforhodamine B assay; format: functional; conditions: M14, 48 h, read-out: Activity
TK-10 = test: Cytotoxicity against human TK10 cells assessed as cell growth at 0.001 uM after 48 hrs by sulforhodamine B assay; format: functional; conditions: TK-10, 48 h, read-out: Activity
MDA-MB-468 = test: Cytotoxicity against human MDA-MB-468 cells assessed as cell growth at 100 nM after 48 hrs by sulforhodamine B assay; format: functional; conditions: MDA-MB-468, 48 h, read-out: Activity
A549 = test: Cytotoxicity against human A549 cells assessed as cell growth at 10 uM after 48 hrs by sulforhodamine B assay; format: functional; conditions: A549, 48 h, read-out: Activity
Summary of the method: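 Cells grown in RPMI 1640 with 5% FBS and 2 mM L-glutamine, seeded at 5,000–40,000 cells/well by doubling time. Time-zero plates TCA-fixed after 24 h. Five concentrations (10-fold or half-log dilutions from DMSO stock) added; 48 h at 37 °C, 5% CO2. Cold TCA fixation (final 10%, 60 min, 4 °C), 0.4% SRB stain, dye solubilized in 10 mM trizma base, A515.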

OVCAR-3 [5] = test: Cytotoxicity against human OVCAR-3 cells assessed as cell growth at 1 uM after 48 hrs by sulforhodamine B assay; format: functional; conditions: OVCAR-3, 48 h, read-out: Activity
SN12C = test: Growth inhibition of human SN12C cells after 48 hrs by sulforhodamine B assay; format: functional, cell-based; conditions: for CC50: read-out: LC50 (the source's name); summary of the method: as §1
MDA-MB-435 = test: Growth inhibition of human MDA-MB-435 cells after 48 hrs by sulforhodamine B assay; format: functional, cell-based; conditions: MDA-MB-435, 48 h; for CC50: read-out: LC50 (the source's name); summary of the method: as §1
T47D [6] = test: Cytotoxicity against human T47D cells assessed as cell growth at 10 uM after 48 hrs by sulforhodamine B assay; format: functional; conditions: read-out: Activity

In the case of `CC(=O)Nc1cccc(-c2ccc(-c3ccnc(NC(=O)Nc4cc(C(F)(F)F)cc(C(F)(F)F)c4)n3)cn2)c1.Cl`, the growth at 1 µM (T47D [1]) is reported as -3%, the growth at 0.01 µM (SNB-75) is reported as 71% and the growth at 1 µM (OVCAR-5) is reported as 62%. The GI50 (KM12) was 2.59 µM, the IC50 (KM12) was 2.59 µM and the TGI (KM12) was 8.01 µM. For the same compound, the CC50 (KM12) was 27.9 µM, the growth at 10 µM (MOLT-4) was 11% and the GI50 (UACC-257 [2]) was 1.69 µM. For the same compound, the IC50 (UACC-257 [2]) was 1.69 µM, the TGI (UACC-257 [2]) was 4.32 µM and the CC50 (UACC-257 [2]) was 13.2 µM. For the same compound, the growth at 10 µM (UACC-257 [3]) was -89%, the growth at 0.001 µM (UO-31) was 90% and the growth at 0.1 µM (NCI-H460) was 79%. It also gave a growth at 0.1 µM (Malme-3M) of 93%, a growth at 10 µM (EKVX) of -7% and a growth at 0.1 µM (MDA-MB-231) of 77%. It also gave a growth at 0.1 µM (SK-MEL-5) of 73%, a growth at 0.001 µM (HT-29) of 106% and a growth at 0.01 µM (OVCAR-8) of 96%. It also gave a growth at 1 µM (U-251) of -32%, a GI50 (A498) of 6.13 µM and an IC50 (A498) of 6.13 µM. It also gave a TGI (A498) of 22.2 µM, a CC50 (A498) of 59.2 µM and a growth at 10 µM (NCI/ADR-RES) of 8%. The growth at 10 µM (NCI-H522) was -73%, the growth at 0.01 µM (SF-268) was 95% and the growth at 0.001 µM (OVCAR-3 [4]) was 101%. The growth at 1 µM (M14) was -68%, the growth at 0.001 µM (TK-10) was 103% and the growth at 0.1 µM (MDA-MB-468) was 47%. The growth at 10 µM (A549) was -86%, the growth at 1 µM (OVCAR-3 [5]) was -52% and the GI50 (SN12C) was 9.29 µM. For the same compound, the IC50 (SN12C) was 9.29 µM, the TGI (SN12C) was 23.8 µM and the CC50 (SN12C) was 57.7 µM. It also gave a GI50 (MDA-MB-435) of 2.31 µM, an IC50 (MDA-MB-435) of 2.31 µM and a TGI (MDA-MB-435) of 6.8 µM. The CC50 (MDA-MB-435) was over 100 µM and the growth at 10 µM (T47D [6]) was -14%.
Work on `CC(=O)c1ccccc1-c1ccc(-c2ccnc(NC(=O)Nc3cc(N4CCOCC4)cc(C(F)(F)F)c3)n2)cn1` yielded a growth at 1 µM (T47D [1]) of 60%, a growth at 0.01 µM (SNB-75) of 100% and a growth at 1 µM (OVCAR-5) of 96%. For the same compound, the GI50 (KM12) was over 100 µM, the IC50 (KM12) was over 100 µM and the TGI (KM12) was over 100 µM. It also gave a CC50 (KM12) of over 100 µM, a growth at 10 µM (MOLT-4) of 101% and a GI50 (UACC-257 [2]) of 15.9 µM. It also gave an IC50 (UACC-257 [2]) of over 100 µM, a TGI (UACC-257 [2]) of over 100 µM and a CC50 (UACC-257 [2]) of over 100 µM. The growth at 10 µM (UACC-257 [3]) was 92%, the growth at 0.001 µM (UO-31) was 85% and the growth at 0.1 µM (NCI-H460) was 91%. The growth at 0.1 µM (Malme-3M) was 78%, the growth at 10 µM (EKVX) was 74% and the growth at 0.1 µM (MDA-MB-231) was 84%. It also gave a growth at 0.1 µM (SK-MEL-5) of 84%, a growth at 0.001 µM (HT-29) of 103% and a growth at 0.01 µM (OVCAR-8) of 93%. It also gave a growth at 1 µM (U-251) of 63%, a GI50 (A498) of 13 µM and an IC50 (A498) of over 100 µM. For the same compound, the TGI (A498) was over 100 µM, the CC50 (A498) was over 100 µM and the growth at 10 µM (NCI/ADR-RES) was 69%. The growth at 10 µM (NCI-H522) was 40%, the growth at 0.01 µM (SF-268) was 90% and the growth at 0.001 µM (OVCAR-3 [4]) was 107%. For the same compound, the growth at 1 µM (M14) was 9%, the growth at 0.001 µM (TK-10) was 103% and the growth at 0.1 µM (MDA-MB-468) was 103%. It also gave a growth at 10 µM (A549) of 74%, a growth at 1 µM (OVCAR-3 [5]) of 70% and a GI50 (SN12C) of 1.27 µM. It also gave an IC50 (SN12C) of over 100 µM, a TGI (SN12C) of over 100 µM and a CC50 (SN12C) of over 100 µM. It also gave a GI50 (MDA-MB-435) of over 100 µM, an IC50 (MDA-MB-435) of over 100 µM and a TGI (MDA-MB-435) of over 100 µM. It also gave a CC50 (MDA-MB-435) of over 100 µM and a growth at 10 µM (T47D [6]) of 66%.

— ChEMBL document CHEMBL1165943, “Design and synthesis of new anticancer pyrimidines with multiple-kinase inhibitory effect” (Bioorg Med Chem, 2010)
